In data set [1] the target is gp41-derived NHR peptide N36 (Human immunodeficiency virus type 1 group M subtype B, UniProt P04578). The format is physicochemical, HIV. As to conditions: variable-temperature CD; co-assembly with NHR peptide N36.
The target of a further data set is designed protein gp41-5. Kind of data set: competition fluorescence polarization. More on the design: species or system HIV. The following applies: read-out: Ki for binding to gp41-5; competition FP assay. In a few lines:
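Competition fluorescence polarization binding of test compound to a designed gp41-5 construct made of three NHR segments and two CHR segments joined by flexible loops. Ki reported.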

Another data set concerns HIV-1 DJ258. The data set is classed as cell-based.
In data set [2] the target is proteinase K (Parengyodontium album, UniProt P06873). The following applies: in vitro, ref 3a; cited from earlier work.
Chain of proteinase K (Parengyodontium album, UniProt P06873) (P06873 106-384): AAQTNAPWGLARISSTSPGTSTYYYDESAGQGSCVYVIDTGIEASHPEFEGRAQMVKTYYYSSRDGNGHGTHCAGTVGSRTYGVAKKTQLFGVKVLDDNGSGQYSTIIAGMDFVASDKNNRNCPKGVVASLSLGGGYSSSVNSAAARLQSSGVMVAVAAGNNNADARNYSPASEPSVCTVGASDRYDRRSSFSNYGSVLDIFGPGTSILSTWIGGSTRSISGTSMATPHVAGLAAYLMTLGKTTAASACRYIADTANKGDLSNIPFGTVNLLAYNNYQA
The subject of a further data set is HIV-1 UG270. The format is cell-based.
The test system of a further data set is HIV-1 CC 7/86. The format is cell-based.
The next data set has as its system HIV-1 JRFL. The data set is classed as cell-based.
The test system of data set [3] is proteinase K. Kind of data set: in vitro. The format is in vitro ADME. The following applies: isolated enzyme proteinase k.

pIC50, pKi: −log10 of the molar value. *1 amine or outer side, *2 acyl side, *3 side chain or, on linkers, in order; H or OH if unused. Where a SMILES comes first, the peptide text is derived from it. [ ]: non-standard residue; d: D form. X1 = O=C([C@H]1CCC[C@@H]1N[*:1])[*:2]; X2 = O=C([C@H]1CNC[C@@H]1N[*:1])[*:2]; β3hR = N=C(N)NCCC[C@H](N)CC(=O)O; β3hT = C[C@@H](O)[C@H](N)CC(=O)O; β3hE = N[C@@H](CCC(=O)O)CC(=O)O A value given as a limit tells only on which side of the number the result lay.

What is called pKi is −log10 of the Ki, conventionally taken in molar units. By pIC50 is commonly meant the negative decadic logarithm of the IC50, by convention in mol/L. A higher pIC50 goes with a low IC50. As usually defined, the half-life is how long it takes for the measured level to halve. High values mean slow decline, low ones rapid decline.

Chain of gp41-derived NHR peptide N36 (P04578 546-581 limits assumed): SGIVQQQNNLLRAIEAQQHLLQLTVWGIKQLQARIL

On to “Ac-RTWEEWDRAIAEYARRIEELIRAAQEQQRKNEEALREL-NH2 (N-terminus and C-terminus assumed) [3α]”, for which the “apparent Tm of helix-bundle with N36” value in data set [1] turned out to be 91 °C. Further, at designed protein gp41-5, the pKi was greater than 9.70.

As for `CC[C@H](C)[C@H](NC(=O)[C@H](C)NC(=O)[C@H]1CNC[C@@H]1NC(=O)[C@H](CC(=O)O)NC(=O)[C@H](Cc1c[nH]c2ccccc12)NC(=O)[C@H]1CCC[C@@H]1NC(=O)[C@H](CCC(=O)O)NC(=O)[C@H](Cc1c[nH]c2ccccc12)NC(=O)[C@@H](NC(=O)C[C@@H](NC(C)=O)[C@@H](C)O)[C@@H](C)O)C(=O)N[C@@H](C)C(=O)N[C@@H](CCC(=O)O)CC(=O)N[C@@H](Cc1ccc(O)cc1)C(=O)N[C@@H](C)C(=O)N[C@H]1CCC[C@@H]1C(=O)N[C@@H](CCCNC(=N)N)C(=O)N[C@H](C(=O)N[C@@H](CCC(=O)O)C(=O)N[C@H]1CCC[C@@H]1C(=O)N[C@@H](CC(C)C)C(=O)N[C@H](C(=O)N[C@H]1CNC[C@@H]1C(=O)N[C@@H](C)C(=O)N[C@@H](C)C(=O)N[C@@H](CCC(N)=O)C(=O)N[C@@H](CCC(=O)O)CC(=O)N[C@@H](CCC(N)=O)C(=O)N[C@@H](CCC(N)=O)C(=O)N[C@@H](CCC(=O)O)CC(=O)N[C@@H](CCCCN)C(=O)N[C@@H](CC(N)=O)C(=O)N[C@@H](CCC(=O)O)C(=O)N[C@H]1CCC[C@@H]1C(=O)N[C@@H](C)C(=O)N[C@@H](CC(C)C)C(=O)N[C@H]1CNC[C@@H]1C(=O)N[C@@H](CCC(=O)O)C(=O)N[C@@H](CC(C)C)C(N)=O)[C@@H](C)CC)[C@@H](C)CC` [2α/β] (Ac-[β3hT]TWE[X1]WD[X2]AIA[β3hE]YA[X1]RIE[X1]LI[X2]AAQ[β3hE]QQ[β3hE]KNE[X1]AL[X2]EL-NH2; N-terminus and C-terminus assumed), the pIC50 in the data set with HIV-1 DJ258 was 7.38; in the data set with HIV-1 UG270, 7.41; with HIV-1 CC 7/86, 7.33; in the data set on HIV-1 JRFL it was 6.88. In addition, on proteinase K [2], the “resistance to degradation by proteinase K relative to α-peptide T-2635” value is ~ 300 fold.

Take Enfuvirtide: the pIC50 was 6.70 in the data set on HIV-1 DJ258, 6.96 in the data set on HIV-1 UG270, 6.85 with HIV-1 CC 7/86 and 6.74 in the data set with HIV-1 JRFL.

In the case of `CC[C@H](C)[C@H](NC(=O)[C@H](C)NC(=O)C[C@H](CCCNC(=N)N)NC(=O)[C@H](CC(=O)O)NC(=O)[C@H](Cc1c[nH]c2ccccc12)NC(=O)C[C@H](CCC(=O)O)NC(=O)[C@H](CCC(=O)O)NC(=O)[C@H](Cc1c[nH]c2ccccc12)NC(=O)[C@@H](NC(=O)C[C@H](CCCNC(=N)N)NC(C)=O)[C@@H](C)O)C(=O)N[C@@H](C)C(=O)N[C@@H](CCC(=O)O)CC(=O)N[C@@H](Cc1ccc(O)cc1)C(=O)N[C@@H](C)C(=O)N[C@@H](CCCNC(=N)N)CC(=O)N[C@@H](CCCNC(=N)N)C(=O)N[C@H](C(=O)N[C@@H](CCC(=O)O)C(=O)N[C@@H](CCC(=O)O)CC(=O)N[C@@H](CC(C)C)C(=O)N[C@H](C(=O)N[C@@H](CCCNC(=N)N)CC(=O)N[C@@H](C)C(=O)N[C@@H](C)C(=O)N[C@@H](CCC(N)=O)C(=O)N[C@@H](CCC(=O)O)CC(=O)N[C@@H](CCC(N)=O)C(=O)N[C@@H](CCC(N)=O)C(=O)N[C@@H](CCCNC(=N)N)CC(=O)N[C@@H](CCCCN)C(=O)N[C@@H](CC(N)=O)C(=O)N[C@@H](CCC(=O)O)C(=O)N[C@@H](CCC(=O)O)CC(=O)N[C@@H](C)C(=O)N[C@@H](CC(C)C)C(=O)N[C@@H](CCCNC(=N)N)CC(=O)N[C@@H](CCC(=O)O)C(=O)N[C@@H](CC(C)C)C(N)=O)[C@@H](C)CC)[C@@H](C)CC` [4α/β] (Ac-[β3hR]TWE[β3hE]WD[β3hR]AIA[β3hE]YA[β3hR]RIE[β3hE]LI[β3hR]AAQ[β3hE]QQ[β3hR]KNE[β3hE]AL[β3hR]EL-NH2; N-terminus and C-terminus assumed), the pIC50 with HIV-1 DJ258 is 7.11; with HIV-1 UG270, 7.25; in the data set with HIV-1 CC 7/86, 7.31; with HIV-1 JRFL it was 6.82. In addition, the half-life with proteinase K [3] was 3.5 min. For the same molecule, at designed protein gp41-5, the negative-log Ki (pKi) was 7.96.

`CC[C@H](C)[C@H](NC(=O)[C@H](C)NC(=O)C[C@H](CCCNC(=N)N)NC(=O)[C@H](CC(=O)O)NC(=O)[C@H](Cc1c[nH]c2ccccc12)NC(=O)C[C@H](C)NC(=O)[C@H](CCC(=O)O)NC(=O)[C@H](Cc1c[nH]c2ccccc12)NC(=O)[C@@H](NC(=O)C[C@@H](NC(C)=O)[C@@H](C)O)[C@@H](C)O)C(=O)N[C@@H](C)C(=O)N[C@@H](CCC(=O)O)CC(=O)N[C@@H](Cc1ccc(O)cc1)C(=O)N[C@@H](C)C(=O)N[C@@H](C)CC(=O)N[C@@H](CCCNC(=N)N)C(=O)N[C@H](C(=O)N[C@@H](CCC(=O)O)C(=O)N[C@@H](C)CC(=O)N[C@@H](CC(C)C)C(=O)N[C@H](C(=O)N[C@@H](CCCNC(=N)N)CC(=O)N[C@@H](C)C(=O)N[C@@H](C)C(=O)N[C@@H](CCC(N)=O)C(=O)N[C@@H](CCC(=O)O)CC(=O)N[C@@H](CCC(N)=O)C(=O)N[C@@H](CCC(N)=O)C(=O)N[C@@H](CCC(=O)O)CC(=O)N[C@@H](CCCCN)C(=O)N[C@@H](CC(N)=O)C(=O)N[C@@H](CCC(=O)O)C(=O)N[C@@H](C)CC(=O)N[C@@H](C)C(=O)N[C@@H](CC(C)C)C(=O)N[C@@H](CCCNC(=N)N)CC(=O)N[C@@H](CCC(=O)O)C(=O)N[C@@H](CC(C)C)C(N)=O)[C@@H](C)CC)[C@@H](C)CC` [1α/β] came in with a half-life in the data set on proteinase K [3] of 4 min. In addition, the pKi at designed protein gp41-5 was 5.42.

Values taken from PMC3377471 (Journal of the American Chemical Society, 2012).
